Test results published in the M2OR odorant receptor database.
Positions count from the first letter of the chain named.

Tests used:
Details in all cases: stereoisomer not certain
[1] = molecular target: T1, OR3A1 (Homo sapiens) (UniProt P47881)
T1 sequence (whole entry): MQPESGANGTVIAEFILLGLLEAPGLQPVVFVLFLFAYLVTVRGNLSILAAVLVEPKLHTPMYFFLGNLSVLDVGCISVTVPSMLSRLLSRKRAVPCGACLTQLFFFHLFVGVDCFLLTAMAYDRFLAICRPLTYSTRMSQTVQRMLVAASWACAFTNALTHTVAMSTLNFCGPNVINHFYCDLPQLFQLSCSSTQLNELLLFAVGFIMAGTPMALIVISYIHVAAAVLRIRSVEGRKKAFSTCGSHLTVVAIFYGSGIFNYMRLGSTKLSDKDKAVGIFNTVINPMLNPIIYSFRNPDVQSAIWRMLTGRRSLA
How it was run: (§1)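 Each receptor–molecule pair is labelled responsive or non-responsive (inactive) according to whether the original authors judged the measured signal statistically different from baseline. The data were taken from the main text and supplementary material of published papers and checked for typos and inconsistencies. Assay methods differed by source, with transient luciferase assays in mammalian cell lines being common.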

[2] = molecular target: T2, OR2W3 (Homo sapiens) (UniProt Q7Z3T1)
T2 sequence (whole entry): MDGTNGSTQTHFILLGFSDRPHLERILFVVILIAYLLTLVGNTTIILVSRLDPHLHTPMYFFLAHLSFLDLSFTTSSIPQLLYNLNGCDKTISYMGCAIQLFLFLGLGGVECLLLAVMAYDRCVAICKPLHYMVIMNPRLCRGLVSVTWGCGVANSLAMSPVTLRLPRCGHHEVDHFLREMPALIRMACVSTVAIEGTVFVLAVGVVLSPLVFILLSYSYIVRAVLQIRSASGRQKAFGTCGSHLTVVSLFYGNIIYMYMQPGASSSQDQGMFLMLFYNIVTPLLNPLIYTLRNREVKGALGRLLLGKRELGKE
How it was run: as §1

[3] = molecular target: T3, OR2W5P (Homo sapiens) (UniProt A6NFC9)
T3 sequence (whole entry): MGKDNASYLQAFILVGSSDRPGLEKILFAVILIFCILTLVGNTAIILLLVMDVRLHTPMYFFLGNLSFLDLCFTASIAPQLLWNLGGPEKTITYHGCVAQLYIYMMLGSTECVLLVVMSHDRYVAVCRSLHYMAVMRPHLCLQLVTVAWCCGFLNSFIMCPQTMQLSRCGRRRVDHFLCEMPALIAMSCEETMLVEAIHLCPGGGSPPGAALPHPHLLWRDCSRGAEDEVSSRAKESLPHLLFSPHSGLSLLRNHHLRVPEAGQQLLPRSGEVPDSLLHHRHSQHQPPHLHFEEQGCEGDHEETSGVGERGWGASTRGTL
How it was run: as §1

[4] = molecular target: T4, OR2Y1 (Homo sapiens) (UniProt Q8NGV0)
T4 sequence (whole entry): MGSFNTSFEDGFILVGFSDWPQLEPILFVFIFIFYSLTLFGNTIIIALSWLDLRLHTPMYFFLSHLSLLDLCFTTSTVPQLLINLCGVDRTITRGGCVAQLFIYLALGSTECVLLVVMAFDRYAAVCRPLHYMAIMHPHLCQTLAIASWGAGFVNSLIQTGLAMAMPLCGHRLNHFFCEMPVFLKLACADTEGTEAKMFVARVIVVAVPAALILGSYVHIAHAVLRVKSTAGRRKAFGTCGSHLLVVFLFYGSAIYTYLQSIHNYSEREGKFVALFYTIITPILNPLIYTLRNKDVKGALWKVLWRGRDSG
How it was run: as §1

[5] = system: T5, OR2Y1
T5 sequence (whole entry): T4 sequence (whole entry) with V200L
How it was run: as §1

[6] = molecular target: T6, OR2Z1 (Homo sapiens) (UniProt Q8NG97)
T6 sequence (whole entry): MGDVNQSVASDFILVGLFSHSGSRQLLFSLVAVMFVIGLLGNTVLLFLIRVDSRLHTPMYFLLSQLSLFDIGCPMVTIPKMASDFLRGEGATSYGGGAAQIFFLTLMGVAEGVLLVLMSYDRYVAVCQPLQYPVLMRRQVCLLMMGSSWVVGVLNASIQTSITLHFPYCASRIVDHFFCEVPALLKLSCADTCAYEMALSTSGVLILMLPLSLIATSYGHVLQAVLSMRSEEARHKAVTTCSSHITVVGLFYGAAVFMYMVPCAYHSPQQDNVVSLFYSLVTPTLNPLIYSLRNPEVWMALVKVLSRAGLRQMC
How it was run: as §1

[7] = system: T7, OR3A1
T7 sequence (whole entry): T1 sequence (whole entry) with R125Q
How it was run: as §1

[8] = molecular target: T8, OR3A2 (Homo sapiens) (UniProt P47893)
T8 sequence (whole entry): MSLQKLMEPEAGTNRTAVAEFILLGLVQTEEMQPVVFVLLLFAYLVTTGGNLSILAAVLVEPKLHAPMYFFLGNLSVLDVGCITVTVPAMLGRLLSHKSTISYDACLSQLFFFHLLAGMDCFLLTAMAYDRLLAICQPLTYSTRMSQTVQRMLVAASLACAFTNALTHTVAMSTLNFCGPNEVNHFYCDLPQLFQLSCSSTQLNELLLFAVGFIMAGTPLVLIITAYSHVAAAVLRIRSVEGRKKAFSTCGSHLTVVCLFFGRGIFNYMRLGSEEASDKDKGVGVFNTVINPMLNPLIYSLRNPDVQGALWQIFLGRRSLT
How it was run: as §1

[9] = system: T9, OR3A2 R317K
T9 sequence (whole entry): T8 sequence (whole entry) with R317K
How it was run: as §1

[10] = molecular target: T10, OR3A3 (Homo sapiens) (UniProt P47888)
T10 sequence (whole entry): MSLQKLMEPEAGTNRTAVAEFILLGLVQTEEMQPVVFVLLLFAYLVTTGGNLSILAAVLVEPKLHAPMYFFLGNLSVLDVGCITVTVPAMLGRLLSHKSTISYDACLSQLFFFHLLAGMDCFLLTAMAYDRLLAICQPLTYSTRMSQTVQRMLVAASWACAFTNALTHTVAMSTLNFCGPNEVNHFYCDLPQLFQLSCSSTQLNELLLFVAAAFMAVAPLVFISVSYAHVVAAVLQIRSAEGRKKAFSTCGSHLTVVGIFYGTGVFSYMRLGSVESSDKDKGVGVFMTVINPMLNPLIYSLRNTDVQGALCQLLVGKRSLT
How it was run: as §1

Measured: odorant receptor agonist call

CCCCCC1=C(C)CCC1=O
active: [1]

CCC1OC(C)=C(O)C1=O (stereo unspecified)
inactive: all assays above

CC(C=O)Cc1ccccc1 (stereo unspecified)
active: [1]

COc1ccc(COC=O)cc1
inactive: [1]

CCCCOCC(C)O (stereo unspecified)
inactive: [2]

Cc1ccc(CC(C)C=O)cc1 (stereo unspecified)
active: [1]

Cc1ccc(C(C)C)cc1
inactive: [2]

CC1CCCCCCCCCCCCC(=O)C1 (stereo unspecified)
inactive: [2] | [4] | [6] | [1] | [8] | [10]

CC(C=O)Cc1ccc(C(C)(C)C)cc1 (stereo unspecified)
inactive: [2]
active: [1]

CC(CC=O)c1ccccc1 (stereo unspecified)
active: [1]

CC1=CC(=O)CC(C(C)C)C1 (stereo unspecified)
active: [1]

CC(CO)CS (stereo unspecified)
not listed: [5] | [7] | [9]
inactive: all other assays above

CCCCCCCCCC(C)C=O (stereo unspecified)
inactive: [1]

CCC(O)c1ccccc1 (stereo unspecified)
inactive: [1]

CCCCCC(S)C(C)CO (stereo unspecified)
not listed: [5] | [7] | [9]
inactive: all other assays above

OCC=Cc1ccccc1
inactive: [1]

CCCCCCCC(=O)OCCCCCC
inactive: [1]

COc1ccc(CC(C)C=O)cc1 (stereo unspecified)
active: [1]

Cc1cnc(C)c(C)n1
inactive: all assays above

CC(CC=O)CCc1ccccc1 (stereo unspecified)
active: [1]

CC1=C(O)C(=O)C(C)O1 (stereo unspecified)
inactive: all assays above
